Results: paper PMC7029422 (Bioorganic & medicinal chemistry, 2020)
pIC50: −log10 of the molar value. “Also recorded” adds a separate entry of the source.

Legend:
[1] = test system: MDA-MB-435 human melanoma cells; experiment: Cytotoxicity against MDA-MB-435 cells; assay type: cell-based; details: MDA-MB-435, 72 h, read-out: IC50 value toward the MDA-MB-435 human melanoma cells
[2] = molecular target: Na^+/K^+-ATPase (adenosine 5′-triphosphatase from porcine cerebral cortex); details: read-out: Na+/K+-ATPase activity inhibition, IC50; previous investigation; cited from earlier work
[3] = test system: OVCAR3 human ovarian cancer cells; experiment: Cytotoxicity against OVCAR3 cells; assay type: cell-based; details: OVCAR-3, 72 h, read-out: IC50 value toward the OVCAR3 human ovarian cancer cells
[4] = test system: glucose uptake in H1299 human lung cancer cells; experiment: Glucose uptake assay; assay type: cell-based; details: 30 μM, 15 min treatment; WZB117 30 μM as positive control
Procedure, shortened: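 H1299 cells (DMEM, 25 mM glucose, 10% FBS, 37 °C, 5% CO2) in 24-well plates; washed, serum-starved in FBS-free DMEM 1.5 h, then 30 min in glucose-free KRP. Test compound at final 30 μM for 15 min. Uptake then started with 37 MBq/L 2-deoxy-D-[3H]glucose plus 1 mM glucose (final) for 40 min. Stopped with PBS; lysate radioactivity counted by liquid scintillation. Triplicate, three independent experiments; Student's t-test versus vehicle.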

[5] = test system: HT-29 human colon cancer cells; experiment: Cytotoxicity against HT-29 cells; assay type: cell-based; details: HT-29, 72 h, read-out: IC50 value toward the HT-29 human colon cancer cells

SMILES | pIC50 [1] | pIC50 [2] | pIC50 [3] | Inhibition of glucose uptake/transport in H1299 cells [4] | pIC50 [5]
CO[C@H]1[C@H](O[C@H]2CC[C@]3(C=O)[C@H]4CC[C@]5(C)[C@](O)(C6=CC(=O)OC6)CC[C@]5(O)[C@@H]4CC[C@]3(O)C2)O[C@H](C)[C@H](O)[C@@H]1OC [Compound 1, (3β)-3-[(2,3-di-O-methyl-β-D-fucopyranosyl)oxy]-5β,14β,17β-trihydroxy-19-oxo-17-epi-card-20(22)-enolide] | < 4.70 |  |  |  | 
CO[C@H]1[C@H](O[C@H]2CC[C@]3(C=O)[C@H]4CC[C@]5(C)[C@@H](C6=CC(=O)OC6)CC[C@]5(O)[C@@H]4CC[C@]3(O)C2)O[C@H](C)[C@H](O)[C@@H]1OC [Compound 3, (+)-strebloside] |  | 6.80 | 6.89 | did not inhibit glucose uptake; also recorded: did not inhibit glucose transport | 6.77
CO[C@H]1[C@H](O[C@H]2CC[C@]3(C=O)[C@H]4CC[C@]5(C)[C@@H]6CC[C@]5(O[C@H]5OC(=O)C[C@H]56)[C@@H]4CC[C@]3(O)C2)O[C@H](C)[C@H](O)[C@@H]1OC [Compound 3a, (+)-20,22-dihydro-14,21-epoxystrebloside] | < 4.70 |  |  |  | 
CC(=O)O[C@H]1C(=O)[C@@]2(C)[C@H]([C@H](OC(=O)c3ccccc3)[C@]3(O)C[C@H](OC(=O)[C@H](O)[C@@H](NC(=O)c4ccccc4)c4ccccc4)C(C)=C1C3(C)C)[C@]1(OC(C)=O)CO[C@@H]1C[C@@H]2O [Paclitaxel, reference compound] |  |  |  |  | 9.10
